# Data reported in ChEMBL document CHEMBL4689842, “EUbOPEN Chemogenomics Library wave 1” (2021).
# System: HEK-293T
# Test: Multiplex assay against HEK293T;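 for Population Tubulin-Different-Phenotype (%): share of the cells with healthy nuclei that show this phenotype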
# Format: toxicity, cell-based
# Settings: human
# How it was run: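 Four dyes were applied at seeding to live cells: Hoechst33342, BioTracker Green Microtubule Cytoskeleton Dye, MitoTracker Red and Annexin V Alexa Fluor 680. Imaging after compound addition used a CQ1 microscope at 37°C and 5% CO2. CellPathfinder machine-learning gating then sorted cells into Hoechst high-intensity objects or normal cells, normal cells into healthy, pyknosed or fragmented nuclei, and pyknosed cells into mitotic or apoptotic, with tubulin, mitochondrial-mass and membrane-permeability phenotypes given as per cents of healthy-nucleus cells.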
# [1] = 12 h, 1 µM, compound concentration 1 uM, replicate 1
# [2] = 12 h, 1 µM, compound concentration 1 uM, replicate 2
# [3] = 12 h, 10 µM, compound concentration 10 uM, replicate 1
# [4] = 12 h, 10 µM, compound concentration 10 uM, replicate 2
# [5] = 24 h, 1 µM, compound concentration 1 uM, replicate 1
# [6] = 24 h, 1 µM, compound concentration 1 uM, replicate 2
# [7] = 24 h, 10 µM, compound concentration 10 uM, replicate 1
# [8] = 24 h, 10 µM, compound concentration 10 uM, replicate 2
# [9] = 48 h, 1 µM, compound concentration 1 uM, replicate 1
# [10] = 48 h, 1 µM, compound concentration 1 uM, replicate 2
# [11] = 48 h, 10 µM, compound concentration 10 uM, replicate 1
# [12] = 48 h, 10 µM, compound concentration 10 uM, replicate 2
structure (smiles),measurement,setting,value
CCCn1c(=O)c2[nH]c(-c3cnn(Cc4cccc(C(F)(F)F)c4)c3)nc2n(CC)c1=O [GS 6201],Population Apoptotic (%),[1],48%
same,Population Fragmented Nuclei (%),[1],14%
same,Population Healthy Nuclei (%),[1],15%
same,Population Hoechst High Intensity Objects (%),[1],18%
same,Population Membrane Permeable-Phenotype (%),[1],2%
same,Population Mitochondria Different-Phenotype (%),[1],83%
same,Population Mitotic Cells (%),[1],51%
same,Population Normal (%),[1],81%
same,Population Pyknosed Nuclei (%),[1],69%
same,Population Tubulin-Different-Phenotype (%),[1],67%
same,Total Cell Count,[1],294
same,Population Apoptotic (%),[2],9%
same,Population Fragmented Nuclei (%),[2],7%
same,Population Healthy Nuclei (%),[2],43%
same,Population Hoechst High Intensity Objects (%),[2],5%
same,Population Membrane Permeable-Phenotype (%),[2],10%
same,Population Mitochondria Different-Phenotype (%),[2],9%
same,Population Mitotic Cells (%),[2],90%
same,Population Normal (%),[2],94%
same,Population Pyknosed Nuclei (%),[2],49%
same,Population Tubulin-Different-Phenotype (%),[2],22%
same,Total Cell Count,[2],239
same,Population Apoptotic (%),[3],46%
same,Population Fragmented Nuclei (%),[3],28%
same,Population Healthy Nuclei (%),[3],13%
same,Population Hoechst High Intensity Objects (%),[3],25%
same,Population Membrane Permeable-Phenotype (%),[3],0%
same,Population Mitochondria Different-Phenotype (%),[3],80%
same,Population Mitotic Cells (%),[3],53%
same,Population Normal (%),[3],74%
same,Population Pyknosed Nuclei (%),[3],58%
same,Population Tubulin-Different-Phenotype (%),[3],83%
same,Total Cell Count,[3],316
same,Population Apoptotic (%),[4],8%
same,Population Fragmented Nuclei (%),[4],4%
same,Population Healthy Nuclei (%),[4],45%
same,Population Hoechst High Intensity Objects (%),[4],2%
same,Population Membrane Permeable-Phenotype (%),[4],7%
same,Population Mitochondria Different-Phenotype (%),[4],25%
same,Population Mitotic Cells (%),[4],91%
same,Population Normal (%),[4],97%
same,Population Pyknosed Nuclei (%),[4],49%
same,Population Tubulin-Different-Phenotype (%),[4],31%
same,Total Cell Count,[4],325
same,Population Apoptotic (%),[5],52%
same,Population Fragmented Nuclei (%),[5],19%
same,Population Healthy Nuclei (%),[5],10%
same,Population Hoechst High Intensity Objects (%),[5],23%
same,Population Membrane Permeable-Phenotype (%),[5],0%
same,Population Mitochondria Different-Phenotype (%),[5],75%
same,Population Mitotic Cells (%),[5],47%
same,Population Normal (%),[5],76%
same,Population Pyknosed Nuclei (%),[5],70%
same,Population Tubulin-Different-Phenotype (%),[5],66%
same,Total Cell Count,[5],303
same,Population Apoptotic (%),[6],13%
same,Population Fragmented Nuclei (%),[6],5%
same,Population Healthy Nuclei (%),[6],64%
same,Population Hoechst High Intensity Objects (%),[6],1%
same,Population Membrane Permeable-Phenotype (%),[6],11%
same,Population Mitochondria Different-Phenotype (%),[6],12%
same,Population Mitotic Cells (%),[6],86%
same,Population Normal (%),[6],98%
same,Population Pyknosed Nuclei (%),[6],29%
same,Population Tubulin-Different-Phenotype (%),[6],28%
same,Total Cell Count,[6],288
same,Population Apoptotic (%),[7],47%
same,Population Fragmented Nuclei (%),[7],35%
same,Population Healthy Nuclei (%),[7],18%
same,Population Hoechst High Intensity Objects (%),[7],24%
same,Population Membrane Permeable-Phenotype (%),[7],4%
same,Population Mitochondria Different-Phenotype (%),[7],84%
same,Population Mitotic Cells (%),[7],52%
same,Population Normal (%),[7],75%
same,Population Pyknosed Nuclei (%),[7],46%
same,Population Tubulin-Different-Phenotype (%),[7],72%
same,Total Cell Count,[7],314
same,Population Apoptotic (%),[8],17%
same,Population Fragmented Nuclei (%),[8],3%
same,Population Healthy Nuclei (%),[8],63%
same,Population Hoechst High Intensity Objects (%),[8],1%
same,Population Membrane Permeable-Phenotype (%),[8],8%
same,Population Mitochondria Different-Phenotype (%),[8],17%
same,Population Mitotic Cells (%),[8],82%
same,Population Normal (%),[8],98%
same,Population Pyknosed Nuclei (%),[8],32%
same,Population Tubulin-Different-Phenotype (%),[8],35%
same,Total Cell Count,[8],424
same,Population Apoptotic (%),[9],55%
same,Population Fragmented Nuclei (%),[9],27%
same,Population Healthy Nuclei (%),[9],6%
same,Population Hoechst High Intensity Objects (%),[9],19%
same,Population Membrane Permeable-Phenotype (%),[9],0%
same,Population Mitochondria Different-Phenotype (%),[9],29%
same,Population Mitotic Cells (%),[9],44%
same,Population Normal (%),[9],80%
same,Population Pyknosed Nuclei (%),[9],65%
same,Population Tubulin-Different-Phenotype (%),[9],47%
same,Total Cell Count,[9],303
same,Population Apoptotic (%),[10],14%
same,Population Fragmented Nuclei (%),[10],5%
same,Population Healthy Nuclei (%),[10],81%
same,Population Hoechst High Intensity Objects (%),[10],3%
same,Population Membrane Permeable-Phenotype (%),[10],7%
same,Population Mitochondria Different-Phenotype (%),[10],3%
same,Population Mitotic Cells (%),[10],85%
same,Population Normal (%),[10],96%
same,Population Pyknosed Nuclei (%),[10],13%
same,Population Tubulin-Different-Phenotype (%),[10],12%
same,Total Cell Count,[10],506
same,Population Apoptotic (%),[11],53%
same,Population Fragmented Nuclei (%),[11],44%
same,Population Healthy Nuclei (%),[11],11%
same,Population Hoechst High Intensity Objects (%),[11],24%
same,Population Membrane Permeable-Phenotype (%),[11],0%
same,Population Mitochondria Different-Phenotype (%),[11],62%
same,Population Mitotic Cells (%),[11],46%
same,Population Normal (%),[11],75%
same,Population Pyknosed Nuclei (%),[11],44%
same,Population Tubulin-Different-Phenotype (%),[11],59%
same,Total Cell Count,[11],325
same,Population Apoptotic (%),[12],18%
same,Population Fragmented Nuclei (%),[12],5%
same,Population Healthy Nuclei (%),[12],83%
same,Population Hoechst High Intensity Objects (%),[12],4%
same,Population Membrane Permeable-Phenotype (%),[12],5%
same,Population Mitochondria Different-Phenotype (%),[12],8%
same,Population Mitotic Cells (%),[12],81%
same,Population Normal (%),[12],95%
same,Population Pyknosed Nuclei (%),[12],10%
same,Population Tubulin-Different-Phenotype (%),[12],31%
same,Total Cell Count,[12],739
